# mABHD4 FP = ABHD4 inhibitors, primary screen, biochemical, fluorescence polarization, mouse; inhibition, % at 8.92 µM; purified mABHD4, FP-Rh probe fluorescence polarization; actives 0.54% (n = 370,000); (Lyso)-N-acylphosphatidylethanolamine lipase (Mus musculus), Q8VD66; AID 720543, 2013;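 active = inhibition exceeding the mean over every tested compound plus 3 SD, cut at about 30% in these data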;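 also: 0% = plate median of compound wells and 100% = S159A mutant with DMSO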
#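 system = mouse ABHD4 enzyme, wild type | medium = HEPES pH 7.0, NaCl, Pluronic buffer | also added = FP-Rh probe | incubation = Enzyme–compound pre-incubation 45 min, then probe 60 min, both 25 °C | technique = fluorescence polarization, excitation 525 nm, emission 598 nm, BODIPY TMR filters | controls = S159A mutant high control, sample median low control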
# PRMT1 inh = PRMT1 methyltransferase inhibitors, primary screen, biochemical, fluorescence polarization | Protein arginine N-methyltransferase 1 (Homo sapiens), Q99873 | recombinant PRMT1, activity-based probe fluorescence polarization | inhibition, % at 2.79 µM | actives 1.3% (n = 370,000);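 active = inhibition above about 21% made by adding two undisclosed values, limit read from the data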
# HTRA1 inh = HTRA1 serine protease inhibitors, primary screen, biochemical, fluorescence polarization, HTS. Q92743. recombinant HTRA1, FP-rhodamine activity-based probe. inhibition, % at 5.96 µM. actives 0.5% (n = 340,000). AID 504803, 2011; in the data active = inhibition above about 36%;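 also: 0% = enzyme with DMSO and 100% = wells lacking enzyme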
# rCAG binder = binders of r(CAG) RNA repeats, primary screen, biochemical, fluorescence; r(CAG) RNA repeat, TO-PRO-1 dye displacement fluorescence; inhibition, % at 3 µM; actives 1.3% (n = 370,000); AID 651821, 2012;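 active = inhibition above the plate cutoff, the mean of all test compounds on that plate plus 3 SD, cut at about 35% in these data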;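 also: 0% = DMSO alone and 100% = 100 µM mitoxantrone as full dye displacement; higher means more dye released from RNA so lower well fluorescence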
# SIAE primary = human SIAE inhibitors, primary screen, biochemical, fluorescence polarization, FP-Rh probe, 1536-well HTS | SIAE FP-Rh probe binding | inhibition, % at 9.66 µM | actives 0.69% (n = 370,000) | AID 1053197, 2014;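 active = inhibition above a cutoff: mean of compounds within the control limits plus 3 SD of those, cut at about 17% in these data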;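 also: 0% = plate median of compound wells and 100% = probe without SIAE protein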
# Target sequence (Q9HAT2 whole entry, looked up): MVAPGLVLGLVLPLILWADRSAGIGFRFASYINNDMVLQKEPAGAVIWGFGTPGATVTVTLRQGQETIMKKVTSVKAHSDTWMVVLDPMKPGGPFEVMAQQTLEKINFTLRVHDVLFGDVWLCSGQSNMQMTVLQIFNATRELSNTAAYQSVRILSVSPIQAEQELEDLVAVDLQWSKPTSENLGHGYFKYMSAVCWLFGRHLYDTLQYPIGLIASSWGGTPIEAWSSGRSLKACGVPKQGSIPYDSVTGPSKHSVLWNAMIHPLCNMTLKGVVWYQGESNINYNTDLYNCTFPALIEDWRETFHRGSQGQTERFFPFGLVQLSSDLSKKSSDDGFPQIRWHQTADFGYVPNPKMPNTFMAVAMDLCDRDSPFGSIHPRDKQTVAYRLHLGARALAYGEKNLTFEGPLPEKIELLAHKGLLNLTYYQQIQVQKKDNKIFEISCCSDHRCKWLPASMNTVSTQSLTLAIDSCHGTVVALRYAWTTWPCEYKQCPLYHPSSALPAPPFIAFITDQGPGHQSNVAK
# mABHD4 conf = ABHD4 inhibitors, retest, confirmation, biochemical, fluorescence polarization, mouse; actives 55% (n = 1,800); shares compounds with mABHD4 FP; inhibition, % at 8.92 µM; purified mABHD4, FP-Rh probe fluorescence polarization;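 active = mean inhibition across replicates above the hit cutoff set in the primary screen, cut at about 30% in these data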;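 also: 0% = wild-type ABHD4 with DMSO and 100% = catalytically dead S159A mutant with DMSO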
# SIAE inh conf = human SIAE inhibitors, retest, confirmation, biochemical, fluorescence polarization, FP-Rh probe, triplicate; shares compounds with SIAE primary; SIAE FP-Rh activity-based probe; inhibition, % at 9.66 µM; actives 13% (n = 2,300); AID 1117263, 2014;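 active = mean inhibition of the replicates above the hit cutoff set in the primary screen, cut at about 17% in these data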;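 also: 0% = SIAE with DMSO and probe and 100% = probe without SIAE; inhibitors lower polarization as more probe stays unbound to SIAE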
# Numbers without * were called inactive; . = no result given; + = active, no number. Rows were chosen to be rich in hits. Some 3.3% of all compounds tested hit in one or more screens of this group.
SMILES,mABHD4 FP,PRMT1 inh,HTRA1 inh,rCAG binder,SIAE primary,SIAE inh conf,others
C/C(=N\NC(=O)c1ccccc1O)c1ccc(NC(=O)Cc2ccccc2)cc1,1.9,0.7,10.6,-1.6,17.6*,0.3,
Cc1cc(NS(=O)(=O)c2ccc(NC(=O)/C=C/c3ccccc3)cc2)nc(C)n1,-17.0,-2.7,-7.2,13.6,-3.1,.,
COc1ccc(-c2csc3ncnc(N4CCN(S(=O)(=O)c5ccc(C)c(C)c5)CC4)c23)cc1,0.0,-2.5,-6.7,5.8,18.3*,-1.8,
OCCCn1c(-c2ccccc2)csc1=Nc1ccccc1,-0.4,3.3,-5.2,-2.8,-0.6,.,
CCOC(=O)c1ccc(N2C(=O)CC(Nc3ccc(CCO)cc3)C2=O)cc1 (stereo not drawn),2.6,0.2,1.9,-1.2,1.3,.,
O=C(CCc1c[nH]c2ccccc12)Nc1ccc(Nc2ccncc2)cc1,10.2,0.7,.,10.9,26.1*,21.2*,
CC(C)OC(=O)c1cc2c(ccn2C)n1CC(=O)N(Cc1ccccc1)c1ccccc1,9.6,3.0,-17.2,-4.8,19.0*,14.6,
N#CCc1cnc2ccccc2n1,8.1,17.1,28.3,7.4,18.2*,-2.5,
O=C(CCCOc1ccc(Cl)cc1Cl)Nc1ccc(O)cc1C(=O)O,4.6,5.0,-0.7,21.6,17.5*,-7.8,
C[n+]1ccc2[nH]c3ccccc3c2c1,-0.7,-2.8,.,2.7,26.2*,-6.2,
CCOC(=O)c1c(NC(=O)OC)sc2c1CCC2,-2.7,0.1,-4.4,4.8,-0.1,.,
O=C(CCl)c1cc2c3c(c1)CC(=O)N3CCC2,3.4,7.6,-2.7,2.2,1.0,.,
CCOc1ccc(/C=C2/SC(=O)NC2=S)cc1,-1.1,12.8,-8.0,10.9,+,-10.6,
CC/C(Cc1ccccc1)=N/NC(=O)c1cccc(Br)c1,-6.1,-2.0,-10.2,-0.2,18.5*,0.0,
NC(=S)Nc1cccc2cc3ccccc3cc12,25.1,5.5,27.1,15.1,19.3*,7.0,
Cn1cc(CCOCc2ccc(Br)cc2)c2ccccc21,5.8,6.3,.,2.8,-3.5,.,
COc1ccc(NC(=O)Cc2ccsc2)c(OC)c1,5.8,-0.1,5.4,3.8,18.0*,-1.5,
CC(C)CN1C(=O)C(=O)N(CC(=O)N(C)CC(=O)Nc2ccc(F)cc2)C1=O,-0.5,-4.9,-1.2,1.4,19.9*,3.2,
COc1cc(CNc2ccc3[nH]c(=O)[nH]c3c2)cc(Br)c1OCc1ccccc1F,11.8,12.0,-9.3,8.3,21.4*,12.8,
CN1CCS/C1=C/C=C1/SC(=S)N(Cc2ccccc2)C1=O,85.6*,-54.3,2.5,-16.8,22.4*,22.2*,mABHD4 conf=19.6
CCOc1cc(/C=N/Nc2nc3ccccc3[nH]2)cc(Br)c1OCC(=O)N(C)C,28.2,1.0,5.7,8.8,23.8*,20.8*,
Oc1ccccc1Nc1nc(NCc2ccccc2)c2ccccc2n1,42.9*,-2.9,15.3,16.1,20.7*,6.2,mABHD4 conf=54.8*
O=C1N=c2ccccc2=C1c1sc(=S)n(Cc2ccccc2Cl)c1O,2.7,-0.5,1.1,3.6,-0.7,.,
Cc1n[nH]c(=S)n1/N=C/c1ccc(OCc2ccc(Cl)cc2)cc1,-3.2,-3.2,-13.2,6.4,0.3,.,
CC(C)N(C(=O)CSc1nnc(-c2cc3ccccc3cc2O)n1Cc1ccco1)C(C)C,3.0,-0.1,-10.4,-0.3,6.3,.,
SMILES,mABHD4 FP,PRMT1 inh,HTRA1 inh,rCAG binder,SIAE primary,SIAE inh conf,others
Cc1cc(N=O)c(C)cc1O,1.7,5.8,.,0.4,-8.4,.,
Oc1c(CN2CCOCC2)cc(CN2CCOCC2)cc1CN1CCOCC1,-1.3,2.0,0.0,0.8,1.0,.,
COC(=O)[C@@H]1[C@H]2C[C@H]3c4[nH]c5ccccc5c4CCN3C[C@@H]2CC[C@@H]1O,-0.8,-4.8,2.1,-0.9,7.6,.,
N#Cc1ccc(/C=C2\CC3(OC(=O)C4CCCC4)CCCN2C3)cc1 (stereo not drawn),-1.4,-1.9,.,2.1,22.6*,2.6,
CN1C[C@@H](CO)O[C@@H](n2cnc3c(N4CCOCC4)ncnc32)C1,1.8,5.3,.,-0.5,-2.9,.,
Cc1n[nH]c(C)c1S(=O)(=O)NCCc1c[nH]c2ccccc12,-0.2,2.1,.,1.6,3.6,.,
O=C(CCc1c[nH]c2ccccc12)Nc1ccc(Nc2ccccc2)cc1,8.8,3.7,.,7.5,17.1*,12.8,
Cc1cc(=O)oc2cc(OCC(=O)N3CCCC3)c(Cl)cc12,11.1,2.5,1.8,1.3,-1.4,.,
C/C(=N\NC(=O)CCc1c[nH]c2ccccc12)c1ccc([N+](=O)[O-])cc1,2.3,0.4,-3.8,3.0,17.8*,3.7,
Fc1ccccc1-c1ccc(/C=N/Nc2nc3ccccc3[nH]2)o1,40.1*,1.6,18.3,17.8,34.5*,34.5*,mABHD4 conf=46.1*
CN(C)c1ccc(-c2csc(C(O)c3ccc(F)c(F)c3)n2)cc1 (stereo not drawn),3.8,2.0,.,3.5,17.1*,2.3,
COc1ccc(NC(=O)Cn2c(=O)oc3cc(Cl)ccc32)c(OC)c1,-1.7,-1.4,-3.5,1.8,17.4*,2.2,
COc1ccc(OC)c(NC(=O)CCN2CCN(C)CC2)c1,-0.2,-0.8,6.4,0.8,2.2,.,
O=C(Nc1cccc2ccccc12)c1ccc(Cn2cc(Cl)cn2)cc1,-20.6,-1.9,-28.7,2.3,-3.9,.,
CCC(=O)c1ccc(OCC(=O)OCC(=O)NC2CCCCCCC2)cc1,-9.2,-2.5,1.7,-3.5,1.3,.,
N#CC(c1ccc(N)cc1)C(CC(=O)c1ccccc1)c1ccccc1 (stereo not drawn),-4.3,-2.4,-4.6,1.9,-1.5,.,
COc1ccc(Nc2ccc(N3C(=O)CCCC3=O)cc2[N+](=O)[O-])c(OC)c1,1.8,1.2,-0.2,0.7,7.7,.,
CC(=O)Nc1ccc(Nc2nc3ccccc3nc2NS(=O)(=O)c2ccccc2)cc1,5.3,3.0,2.9,34.4,-1.1,.,
